Apaf-1 inh – blocks human Apaf-1 apoptosome activity | O14727 | reconstituted apoptosome caspase-3 activity, DEVD-Rh110 fluorescence | inhibition, % at 20 µM | actives 0.71% (n = 330,000) | AID 489030; active means inhibition of at least 40% at 20 µM
Target sequence (O14727 whole entry, looked up): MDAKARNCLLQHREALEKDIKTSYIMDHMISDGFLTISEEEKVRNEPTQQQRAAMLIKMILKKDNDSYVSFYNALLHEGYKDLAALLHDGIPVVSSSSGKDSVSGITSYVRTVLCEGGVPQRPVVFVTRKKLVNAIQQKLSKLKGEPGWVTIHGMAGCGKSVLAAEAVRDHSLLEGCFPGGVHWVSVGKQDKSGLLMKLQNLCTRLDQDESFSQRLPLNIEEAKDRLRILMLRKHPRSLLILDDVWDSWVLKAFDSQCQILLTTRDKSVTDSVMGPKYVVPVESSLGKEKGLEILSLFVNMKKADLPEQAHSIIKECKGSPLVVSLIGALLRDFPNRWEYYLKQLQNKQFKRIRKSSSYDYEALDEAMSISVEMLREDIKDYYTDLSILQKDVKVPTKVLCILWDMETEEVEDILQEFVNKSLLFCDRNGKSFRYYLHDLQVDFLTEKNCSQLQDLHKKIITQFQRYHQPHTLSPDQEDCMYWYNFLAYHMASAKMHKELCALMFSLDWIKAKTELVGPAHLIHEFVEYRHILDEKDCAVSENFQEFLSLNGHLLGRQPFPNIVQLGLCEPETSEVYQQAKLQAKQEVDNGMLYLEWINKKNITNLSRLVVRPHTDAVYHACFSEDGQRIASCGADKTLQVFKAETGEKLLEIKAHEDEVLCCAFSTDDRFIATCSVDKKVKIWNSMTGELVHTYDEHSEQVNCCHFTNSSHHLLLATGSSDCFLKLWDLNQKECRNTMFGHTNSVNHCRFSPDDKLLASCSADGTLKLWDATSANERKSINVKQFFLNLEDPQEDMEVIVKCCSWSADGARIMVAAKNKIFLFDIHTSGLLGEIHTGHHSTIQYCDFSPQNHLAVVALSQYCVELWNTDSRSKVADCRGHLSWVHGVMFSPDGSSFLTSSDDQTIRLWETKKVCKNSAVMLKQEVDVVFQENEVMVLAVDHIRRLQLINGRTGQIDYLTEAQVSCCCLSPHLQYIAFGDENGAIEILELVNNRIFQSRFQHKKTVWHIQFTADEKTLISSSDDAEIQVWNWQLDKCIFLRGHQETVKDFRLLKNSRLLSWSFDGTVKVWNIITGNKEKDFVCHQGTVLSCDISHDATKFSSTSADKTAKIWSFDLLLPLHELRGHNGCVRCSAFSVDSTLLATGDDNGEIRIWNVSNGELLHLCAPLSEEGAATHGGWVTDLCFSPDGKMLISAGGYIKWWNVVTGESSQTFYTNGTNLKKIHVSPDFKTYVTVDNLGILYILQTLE
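Material: cell-free apoptosome with Apaf-1, procaspase-3 and caspase-9; Buffer or medium: Hepes pH 7.5 with detergent and BSA; Reagent: cytochrome c trigger plus (Z-DEVD)2-Rh110 caspase-3 substrate; Times: compound with Apaf-1, dATP, procaspase-3 30 min, then 50 min reaction, room temperature; Technique: Rh110 fluorescence intensity.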
UBC13 inh – human UBC13 polyubiquitination inhibition | inhibition, % at 20 µM | UBC13 polyubiquitin chain formation, TR-FRET | AID 485273 | actives 0.47% (n = 330,000); in the data active means inhibition above about 45%, passing the limit was not always enough; inconclusive means no clear call, values can overlap the other calls
SENP6 block – inhibitors of human SENP6 protease; Recombinant SENP6 catalytic domain, aminoluciferin luminescence; actives 1.8% (n = 330,000); Q9GZR1; inhibition, % at 10 µM; AID 2599;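 active means inhibition above about 50% at the single tested dose, limit read from the data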
SENP7 block – blocks the human protease SENP7. actives 1.5% (n = 330,000). recombinant SENP7, Z-RLRGG-aminoluciferin luminescence, 40 min. Q9BQF6. inhibition, % at 5 µM;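 active means inhibition above about 50% at the single test dose, limit read from the data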
SENP8 block-1 – SENP8 protease inhibition | Q96LD8 | purified SENP8, Z-RLRGG-aminoluciferin cleavage, luminescence | inhibition, % at 10 µM | actives 1.2% (n = 330,000); in the data active means inhibition above about 50%
SENP8 block-2 – blocks human SENP8 cleavage of Nedd8 substrate. recombinant SENP8, Nedd8 substrate fluorescence. inhibition, % at 20 µM. Q96LD8. AID 602440. actives 0.64% (n = 360,000); in the data active means inhibition mostly above about 40%, no sharp cut-off; inactive means mostly below about 27%
SENP8 conf – SENP8 (human) inhibition, single concentration confirmation. shares compounds with SENP8 block-2. purified SENP8, Nedd8-AMC/pro-Nedd8 cleavage fluorescence, 30 min. inhibition, % at 25 µM. actives 15% (n = 1,400); in the data active means inhibition mostly above about 39%, no sharp cut-off; inactive means mostly below about 34%
Of the large screens only hits and unclear results are named; the others gave an inactive call (follow-up assays come after a bar, where shown). Most compounds without a hit are left out; they make up all but 3% or so of the library.

CC(c1c(O)c2ccccc2[nH]c1=O)C1(C)CCC(O)C(C)(C)O1 (centres undefined)	SENP8 block-2 44 | SENP8 conf inactive
COC(=O)C1=C(C)NC(C)=C(C(=O)OC)C1c1ccc(-c2cccc([N+](=O)[O-])c2)o1	SENP8 block-2 47 | SENP8 conf inactive
Cc1ccc(S(=O)(=O)Oc2cccc(/C=N/n3cnnc3)c2)cc1	none
CCOCCCNCC(O)c1ccccc1 (centres undefined)	none
O=C(CSCc1ccccc1)Nc1ccc(F)c(F)c1	none
CC(=O)NC(C)c1cc(Cl)c2cccnc2c1O (centres undefined)	none
CC(=O)N(c1ccccc1)c1ccccc1[N+](=O)[O-]	none (no result: Apaf-1 inh, UBC13 inh, SENP6 block, SENP7 block, SENP8 block-1)
CC(=O)NNC(=O)CCn1c2c(c3ccccc31)CCCC2	none
Cc1ccc(N2CCN(S(=O)(=O)c3c(C)nc4sccn4c3=O)CC2C)cc1 (centres undefined)	none (no result: Apaf-1 inh, UBC13 inh, SENP6 block, SENP7 block, SENP8 block-1)
Cc1nn(Cc2ccc(Cl)cc2Cl)c(C)c1NC(=O)Cn1nc([N+](=O)[O-])c(Cl)c1C	SENP8 block-2 54 | SENP8 conf inactive
CCOc1ccc(Nc2nc(N)c([N+](=O)[O-])c(N3CCN(C)CC3)n2)cc1	SENP8 block-2 47 | SENP8 conf inactive
Cc1ccc(S(=O)(=O)N2CCCCC2)cc1C(=O)OC(C)C(=O)NCC1CCCCC1 (centres undefined)	none
CCc1nc2c(OCCc3cccc(OC)c3)cccn2c1N(C)C(=O)c1ccc(OC)cc1	none (no result: Apaf-1 inh, UBC13 inh, SENP6 block, SENP7 block, SENP8 block-1)
CCC(C)Nc1nc(N)c([N+](=O)[O-])c(Nc2cc(OC)ccc2OC)n1 (centres undefined)	SENP8 block-2 45 | SENP8 conf inactive
CN(C)c1ccc(NC(=S)NC(=O)/C=C/c2ccc(Cl)cc2)cc1	SENP8 block-2 41 | SENP8 conf inactive
COc1cccc(OCCNc2cc(N3CCCCC3)ccc2[N+](=O)[O-])c1	SENP8 block-2 60 | SENP8 conf inactive
O=C(C1=C[C@H](c2coc3ccccc3c2=O)C[C@H](OCc2ccc(CO)cc2)O1)N1CCN(Cc2ccc3c(c2)OCO3)CC1	none
COc1ccc([N+](=O)[O-])cc1NC(=S)NC(=O)C(C)(C)C	SENP8 block-2 40 | SENP8 conf inactive
O=C(Nc1c(-c2ccc(Cl)cc2)[nH][nH]c1=O)c1ccc(Br)cc1	SENP8 block-2 43 (no result: Apaf-1 inh, UBC13 inh, SENP6 block, SENP7 block, SENP8 block-1) | SENP8 conf inactive
CCN(CC)CCC(c1cc(OC)c(OC)c(OC)c1)c1c(OC)cc(OC)c2c(C)cc(=O)oc12 (centres undefined)	none
Cc1cnc(C(=O)Nc2c(-c3ccccc3)[nH][nH]c2=O)cn1	SENP8 block-2 41 (no result: Apaf-1 inh, UBC13 inh, SENP6 block, SENP7 block, SENP8 block-1) | SENP8 conf 45
CC(=O)N1CCOC12CCN(Cc1ccccc1)CC2	none (no result: Apaf-1 inh, UBC13 inh, SENP6 block, SENP7 block, SENP8 block-1)
Cc1cccc(C)c1NC(=O)C(c1ccccc1)N1CCC(c2ccccc2)CC1 (centres undefined)	none (no result: Apaf-1 inh, UBC13 inh, SENP6 block, SENP7 block, SENP8 block-1)
O=c1[nH]c(CN2CCN(c3ccccn3)CC2)nc2c(Br)cc(Br)cc12	UBC13 inh inconclusive, SENP8 block-2 44 | SENP8 conf inactive
COc1cccc(C(NC(C)=O)c2nc(-c3cccc(C#N)c3)cs2)c1 (centres undefined)	none (no result: Apaf-1 inh, UBC13 inh, SENP6 block, SENP7 block, SENP8 block-1)
COc1ccc(C(=O)Nc2nc3ccc(OC)cc3s2)cc1	none
C=CCC(C(=O)OC)(C(=O)OC)c1ccc([N+](=O)[O-])cc1[N+](=O)[O-]	SENP8 block-2 42 | SENP8 conf inactive
O=C(NNc1ccccc1)Nc1cc(Cl)ccc1Cl	SENP8 block-2 48 (no result: Apaf-1 inh, UBC13 inh, SENP6 block, SENP7 block, SENP8 block-1) | SENP8 conf inactive
CC(=O)Nc1ccc(S(=O)(=O)N2CCN(C(=O)CCC3CCCC3)CC2)cc1	SENP8 block-2 46 | SENP8 conf inactive
CCc1nc2ccc(C(=O)N3CCN(S(=O)(=O)CC)CC3)cn2c1N(CC)Cc1cccc(Br)c1	none (no result: Apaf-1 inh, UBC13 inh, SENP6 block, SENP7 block, SENP8 block-1)
C=CC[C@]12C[C@@H](OC)C(=O)C=C1O[C@@H](c1ccc(OC)c(OC)c1)[C@H]2C	SENP8 block-2 42 | SENP8 conf inactive
COc1ccc(/C=N/N=C2/CC(C)(C)Cc3n[nH]c(=O)cc32)cc1	SENP8 block-2 44 | SENP8 conf inactive
COc1ccc(Br)c(C(=O)OCC(=O)N2CCC(Cc3ccccc3)CC2)c1	SENP8 block-2 42 | SENP8 conf inactive
Cc1ccccc1NC(=O)c1ccc2c(c1)C(=O)N(CC(C)C)C2=O	none
CC1=NN(c2ccc(C)c(C)c2)C(=O)C1C(c1cccc(O)c1)C1C(=O)N(c2ccc(C)c(C)c2)N=C1C (centres undefined)	Apaf-1 inh 87, SENP8 block-2 81 | SENP8 conf 52
Cc1cccc(Cc2cccc(C)c2O)c1O	none (no result: Apaf-1 inh, UBC13 inh, SENP6 block, SENP7 block, SENP8 block-1)
CN(C(=S)Nc1cccnc1)c1ccc(O)cc1	SENP8 block-2 40 (no result: Apaf-1 inh, UBC13 inh, SENP6 block, SENP7 block, SENP8 block-1) | SENP8 conf inactive

Screening data as filed in PubChem BioAssay.
